Screening data deposited in PubChem by several laboratories.
The list is not random: actives were taken first. Their share in the collection is about 10%.
PMI act hi M6P = activators of human phosphomannose isomerase at near-saturating mannose 6-phosphate. P34949. coupled PMI enzyme assay, resazurin fluorescence, 20 min; stronger effect = higher value; 1 = untreated enzyme, 0 = substrate-free blank. activation factor at 20 µM. 190,000 compounds, 0.34% hits;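 active = activation factor of 2 or more at 20 µM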
Target sequence (P34949 whole entry, looked up): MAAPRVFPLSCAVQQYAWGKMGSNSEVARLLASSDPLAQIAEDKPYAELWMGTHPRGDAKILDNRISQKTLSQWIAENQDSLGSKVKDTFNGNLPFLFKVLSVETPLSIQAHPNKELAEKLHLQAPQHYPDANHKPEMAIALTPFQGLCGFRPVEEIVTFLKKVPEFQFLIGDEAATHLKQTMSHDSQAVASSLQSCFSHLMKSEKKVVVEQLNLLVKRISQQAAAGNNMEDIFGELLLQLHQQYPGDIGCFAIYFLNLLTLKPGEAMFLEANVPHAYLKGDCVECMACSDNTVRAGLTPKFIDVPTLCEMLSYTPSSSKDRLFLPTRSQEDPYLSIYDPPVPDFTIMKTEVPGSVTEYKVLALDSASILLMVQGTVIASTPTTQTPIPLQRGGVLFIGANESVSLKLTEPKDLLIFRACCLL
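Technique: Diaphorase-driven resazurin-to-resorufin fluorescence, excitation 544, emission 590 nm | Assay system: Human PMI in coupled enzyme assay | Times: Enzyme reaction with compound 20 min at room temperature | Medium: HEPES-buffered pH 7.4 with magnesium and detergent | Reagent: Mannose-6-phosphate 1.0 mM (near-saturating) plus 0.22 mM NADP+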
Diaph act CS = activates diaphorase or chemically reduces, flagging diaphorase assay artifacts. Diaphorase/resazurin coupled assay, resorufin fluorescence, 16 min; stronger effect = higher value; 1 = vehicle wells, 0 = NADH-free wells. activation factor at 20 µM. 190,000 compounds, 0.005% hits;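 active = diaphorase activity raised at least twofold by the compound at 20 µM; inactive = activation factor below 2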
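Assay system: Purified diaphorase enzyme from Clostridium kluyveri | Amount: Enzyme 0.07 U/mL final | Dosing: Compound 20 µM once, DMSO 1% | Timing: 16 min reaction at room temperature | Detection: Fluorescence, excitation 544 nm and emission 590 nm | Evaluation: Higher resorufin formation from activation or reduction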
WT yeast gro inh = growth inhibition of WT yeast, mitochondrial fusion screen | mitochondrial fusion phenotypic screen, WT strain | 190,000 compounds, 2.1% hits | inhibition, % at 10 µM; in the data active = inhibition above about 58%; tested in S. cerevisiae
L major viab = reduces viability of Leishmania major promastigotes; resazurin fluorescence viability; inhibition, % at 10 µM; 200,000 compounds, 9% hits; AID 1063; in the data active = inhibition above about 50%;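 note: promastigotes grown with compound for 44 hours at 28 °C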
PMI act = activators of human phosphomannose isomerase. purified human PMI, coupled resazurin fluorescence, 20 min; stronger effect = higher value; 1 = vehicle control, 0 substrate-free wells. P34949. 190,000 compounds, 0.005% hits. activation factor at 20 µM;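 active = activation factor of 2 or more at 20 µM, relative to plate controls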
Numbers without * were called inactive.

Screening CCOc1ccccc1N1CCN(C(=O)Nc2ccc(Cl)c(Cl)c2)CC1 returned PMI act hi M6P 1, Diaph act CS 1, WT yeast gro inh 68*, L major viab 5 and PMI act 1.1.
For Cc1ccc(C)c(N2C(=O)c3cc(N4CCOCC4)c([N+](=O)[O-])cc3C2=O)c1 the results were PMI act hi M6P 0.9, Diaph act CS 0.8, WT yeast gro inh 5, L major viab 55* and PMI act 1.
NC(=O)NCCC1=CCCCC1 was read as PMI act hi M6P 1.1, Diaph act CS 1, WT yeast gro inh 59*, L major viab -4 and PMI act 1.
COc1ccc(-c2csc(NC(=O)C3COc4ccccc4O3)n2)cc1OC (centres undefined) was read as PMI act hi M6P 0.9, Diaph act CS 0.9, WT yeast gro inh 65*, L major viab 27 and PMI act 0.8.
For CC(NC(=S)Nc1cccc(C(F)(F)F)c1)C(C)(C)C (centres undefined) the results were PMI act hi M6P 0.5, Diaph act CS 0.8, WT yeast gro inh 70*, L major viab 26 and PMI act 0.9.
Cc1snc(SCC(=O)c2ccc(Cl)cc2)c1C#N was read as PMI act hi M6P 1, Diaph act CS 0.8, WT yeast gro inh 6, L major viab 99* and PMI act 0.4.
Screening COc1ccc(OC)c(C(c2nnnn2C2CCCC2)N2CCN(c3ccccc3)CC2)c1 (centres undefined) returned PMI act hi M6P 1.1, Diaph act CS 0.9, WT yeast gro inh -3, L major viab 97* and PMI act 1.1.
COc1cc(C(=O)O/N=C2\C=CC(=O)C=C2C)cc(OC)c1OC was read as PMI act hi M6P 0.4, Diaph act CS 0.4, WT yeast gro inh -50, L major viab 97* and PMI act 0.5.
For O=Cc1ccccc1OS(=O)(=O)c1ccccc1 the results were PMI act hi M6P 1, Diaph act CS 0.9, WT yeast gro inh -7, L major viab 2 and PMI act 0.9.
Screening Cc1nc(-c2ccc(C(=O)Nc3ccc(F)cc3)cc2)cs1 returned PMI act hi M6P 1, Diaph act CS 1.2, WT yeast gro inh 10, L major viab -7 and PMI act 1.
For O=C1CCC(=O)N1OCCCOc1ccc(Br)cc1Cl the results were PMI act hi M6P 1, Diaph act CS 0.9, WT yeast gro inh -8, L major viab 8 and PMI act 1.
O=S(=O)(c1ccc(Nc2ccc(-c3ccc4c(c3)OCCO4)nn2)cc1)N1CCCC1 was read as PMI act hi M6P 1.1, Diaph act CS 1.1, WT yeast gro inh -4, L major viab 23 and PMI act 1.1.
For O=C(COc1ncnc2c(Cl)cc(Cl)cc12)NCCC1=CCCCC1 the results were PMI act hi M6P 1, Diaph act CS 1, WT yeast gro inh -1, L major viab 100* and PMI act 1.
Screening CC(NC(=O)c1ccccc1NC(=O)c1ccccc1)C(=O)N1CCOCC1 (centres undefined) returned PMI act hi M6P 1, Diaph act CS 0.9, WT yeast gro inh -9, L major viab 9 and PMI act 1.
`CCc1ccc(C2NC(=S)NC3=C2C(=O)CC(C)(C)C3)cc1` (centres undefined) gave PMI act hi M6P 1, Diaph act CS 0.9, WT yeast gro inh -9, L major viab 19 and PMI act 1.
`COCCCN1CCN(C2Cc3ccccc3Sc3ccc(Cl)cc32)CC1` (centres undefined) gave PMI act hi M6P 1, Diaph act CS 0.9, WT yeast gro inh 70, L major viab 78* and PMI act 0.9.
For CCCC(=O)Nc1nc(C)c(-c2csc(Nc3cc(OC)ccc3OC)n2)s1 the results were PMI act hi M6P 0.7, Diaph act CS 0.7, WT yeast gro inh 49, L major viab 47 and PMI act 1.
`CC(=O)c1c(C)[nH]c(C(=O)CSc2nc3ccc(C)cc3[nH]2)c1C` gave PMI act hi M6P 0.9, Diaph act CS 0.8, WT yeast gro inh -7, L major viab 92* and PMI act 0.8.
COc1ccc(C(=O)Nc2ccc(N3CCCC3)cc2)cc1 was read as PMI act hi M6P 1.4, Diaph act CS 1.2, WT yeast gro inh 2, L major viab 92* and PMI act 1.3.
`O=C(COC(=O)c1ccc2ncsc2c1)Nc1ncc(Cl)cc1Cl` gave PMI act hi M6P 0.9, Diaph act CS 0.9, WT yeast gro inh 19, L major viab -5 and PMI act 0.9.
Cc1ccc(NC(=O)CSc2nnc(-c3ccncc3)o2)cc1C was read as PMI act hi M6P 1, Diaph act CS 0.8, WT yeast gro inh 4, L major viab 0 and PMI act 1.
COc1ccc2nc(NC(=O)CN(c3ccc(C)cc3)S(=O)(=O)c3c(C)nn(C)c3C)sc2c1 was read as PMI act hi M6P 0.9, Diaph act CS 0.9, WT yeast gro inh 69*, L major viab 80* and PMI act 0.9.
For Cc1oc(-c2cccs2)nc1CN1CCN(CCC(C)C)C(CCO)C1 (centres undefined) the results were WT yeast gro inh 4 and L major viab 84*.
Cn1cccc1/C=C(/C#N)c1ccc(F)cc1 was read as PMI act hi M6P 1, Diaph act CS 0.8, WT yeast gro inh 11, L major viab 10 and PMI act 1.
NC(=O)c1c(NC(=O)C2CCCO2)sc2c1CCCC2 (centres undefined) was read as PMI act hi M6P 0.9, Diaph act CS 0.9, WT yeast gro inh -10, L major viab 6 and PMI act 0.7.
Screening c1ccc2c(-c3[nH]ncc3CNCCCn3ncc4ccccc43)cccc2c1 returned PMI act hi M6P 0.9, Diaph act CS 1.1, WT yeast gro inh 4, L major viab 77* and PMI act 0.9.
CN(C1CCCCC1)S(=O)(=O)c1ccc(C(=O)N2CCN(c3nc4ccccc4s3)CC2)cc1 was read as PMI act hi M6P 0.9, Diaph act CS 0.8, WT yeast gro inh -3, L major viab 0 and PMI act 0.9.
Screening Cn1c(Cn2c(=O)sc3ccccc32)nnc1SCC(=O)NCc1ccccc1Cl returned PMI act hi M6P 1, Diaph act CS 0.9, WT yeast gro inh 0, L major viab 22 and PMI act 0.9.
Screening O=[N+]([O-])c1ccc2nc(/C=C/c3ccc(Cl)cc3)[nH]c2c1 returned PMI act hi M6P 1, Diaph act CS 0.8, WT yeast gro inh 67*, L major viab 16 and PMI act 1.
`Cc1ccc(-c2nc(NCc3cccnc3)c3ccccc3n2)cc1` gave PMI act hi M6P 1, Diaph act CS 0.9, WT yeast gro inh 55, L major viab 83* and PMI act 0.8.
For Cc1cc(C)n(-c2nc(SCCN(C)C)c3c4c(sc3n2)CCCC4)n1 the results were PMI act hi M6P 1, Diaph act CS 1.1, WT yeast gro inh -7, L major viab 100* and PMI act 0.9.
